Data as given in ChEMBL document CHEMBL1139980, “Identification of 1-isopropylsulfonyl-2-amine benzimidazoles as a new class of inhibitors of hepatitis B virus” (Eur J Med Chem, 2007).
Calls of active or inactive are those of the source. The calls are words filed in the database; no cut-off is given here.

Tests used:
[1] = Selectivity index, ratio of CC50 for HepG2.2.15 cells to IC50 for HBV; format: functional
Outline: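 The index was calculated as CC50 divided by IC50. CC50 came from an 8-day MTT assay in HepG2.2.15 cells, and IC50 from fluorescent-PCR quantification of HBV DNA after treatment of confluent HepG2.2.15 cultures.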

[2] = test system: Hepatitis B virus; experiment: Inhibition of cytoplasmic HBV DNA synthesis in HepG2.2.15 cells after 8 days; format: functional, organism-based; details: for IC50: HepG2.2.15, 192 h
Outline: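 Confluent HepG2.2.15 cultures were treated with various doses. A 50 µL supernatant sample was added to extraction buffer, boiled for 10 min and centrifuged for 5 min, and aliquots were run in fluorescent PCR with HBV-specific primers and probe. IC50 was taken as the concentration giving 50% inhibition of cytoplasmic HBV DNA synthesis.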

Row | Compound | IC50 [2] [µM] | Ratio CC50/IC50 [1] | Activity [2]
1 | CC(C)S(=O)(=O)n1c(N)nc2cc(NC(=O)c3ccc(F)cc3)ccc21 | 3.7 | 9 | –
2 | CC(C)S(=O)(=O)n1c(N)nc2ccc(NS(=O)(=O)c3ccccc3)cc21 | 1.5 | 41 | –
3 | Nc1ccn([C@@H]2CS[C@H](CO)O2)c(=O)n1 [LAMIVUDINE] | – | >2632 | –
4 | Cc1ccc(S(=O)(=O)Nc2ccc3nc(N)n(S(=O)(=O)C(C)C)c3c2)cc1 | 4.8 | 17 | –
5 | Nc1ncnc2c1ncn2CCOCP(=O)(O)O [ADEFOVIR] | 1.7 | 34 | –
6 | CC(C)S(=O)(=O)n1c(N)nc2cc(NC(=O)c3ccccc3)ccc21 | 2 | >250 | –
7 | Cc1ccc(S(=O)(=O)Nc2ccc3c(c2)nc(N)n3S(=O)(=O)C(C)C)cc1 | 16 | 9 | –
8 | CC(C)S(=O)(=O)n1c(N)nc2ccc(NCc3ccccc3)cc21 | – | – | inactive
9 | Cc1ccc(C(=O)Nc2ccc3nc(N)n(S(=O)(=O)C(C)C)c3c2)cc1 | 4.2 | >119 | –
10 | CC(C)S(=O)(=O)n1c(N)nc2ccc(NC(=O)c3ccccc3)cc21 | 33.7 | >15 | –
11 | CC(C)S(=O)(=O)n1c(N)nc2ccc(NS(=O)(=O)c3cccc([N+](=O)[O-])c3)cc21 | 10.5 | 5 | –

Now from value to compound, other results behind:

Row | IC50 [2] [µM] | Compound | Ratio CC50/IC50 [1] | Activity [2]
12 | 0.94 | CC(C)S(=O)(=O)n1c(N)nc2ccc(NC(=O)c3ccccc3F)cc21 | 51 | –
13 | 1.2 | CC(C)S(=O)(=O)n1c(N)nc2ccc(NC(=O)c3ccc(F)cc3)cc21 | 56 | –
14 | 0.7 | CC(C)S(=O)(=O)n1c(N)nc2ccc(NC(=O)c3c(F)cccc3F)cc21 | 274 | –
15 | 0.82 | CC(C)S(=O)(=O)n1c(N)nc2ccc(NC(=O)c3ccccc3Cl)cc21 | 107 | –
16 | 0.7 | COc1cccc(CN(Cc2cccc(OC)c2)c2ccc3nc(N)n(S(=O)(=O)C(C)C)c3c2)c1 | 123 | –
